Test [1] in a line: reducers of endogenous Her2 protein level, primary screen, SKBR3 breast tumor cells, AlphaScreen, ATP viability (AID 461;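 active = Her2 level under about 52% in both replicate screens, with viability over 70% of control, limit read from the data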;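 as to Her2 level: lower value means less Her2 protein in the cells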;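 as to viability: percent of carrier control wells set as 100% viability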). Particulars: 18-24 h, measured here: SKBR3 viability, ATP luminescence, at 10 µM.
Test [2] deals with Receptor tyrosine-protein kinase erbB-2 (Homo sapiens) (UniProt P04626). The test is described as above. Particulars: 18-24 h, at 10 µM, stronger effect = lower value.
Receptor tyrosine-protein kinase erbB-2 (Homo sapiens), sequence (P04626 whole entry, looked up): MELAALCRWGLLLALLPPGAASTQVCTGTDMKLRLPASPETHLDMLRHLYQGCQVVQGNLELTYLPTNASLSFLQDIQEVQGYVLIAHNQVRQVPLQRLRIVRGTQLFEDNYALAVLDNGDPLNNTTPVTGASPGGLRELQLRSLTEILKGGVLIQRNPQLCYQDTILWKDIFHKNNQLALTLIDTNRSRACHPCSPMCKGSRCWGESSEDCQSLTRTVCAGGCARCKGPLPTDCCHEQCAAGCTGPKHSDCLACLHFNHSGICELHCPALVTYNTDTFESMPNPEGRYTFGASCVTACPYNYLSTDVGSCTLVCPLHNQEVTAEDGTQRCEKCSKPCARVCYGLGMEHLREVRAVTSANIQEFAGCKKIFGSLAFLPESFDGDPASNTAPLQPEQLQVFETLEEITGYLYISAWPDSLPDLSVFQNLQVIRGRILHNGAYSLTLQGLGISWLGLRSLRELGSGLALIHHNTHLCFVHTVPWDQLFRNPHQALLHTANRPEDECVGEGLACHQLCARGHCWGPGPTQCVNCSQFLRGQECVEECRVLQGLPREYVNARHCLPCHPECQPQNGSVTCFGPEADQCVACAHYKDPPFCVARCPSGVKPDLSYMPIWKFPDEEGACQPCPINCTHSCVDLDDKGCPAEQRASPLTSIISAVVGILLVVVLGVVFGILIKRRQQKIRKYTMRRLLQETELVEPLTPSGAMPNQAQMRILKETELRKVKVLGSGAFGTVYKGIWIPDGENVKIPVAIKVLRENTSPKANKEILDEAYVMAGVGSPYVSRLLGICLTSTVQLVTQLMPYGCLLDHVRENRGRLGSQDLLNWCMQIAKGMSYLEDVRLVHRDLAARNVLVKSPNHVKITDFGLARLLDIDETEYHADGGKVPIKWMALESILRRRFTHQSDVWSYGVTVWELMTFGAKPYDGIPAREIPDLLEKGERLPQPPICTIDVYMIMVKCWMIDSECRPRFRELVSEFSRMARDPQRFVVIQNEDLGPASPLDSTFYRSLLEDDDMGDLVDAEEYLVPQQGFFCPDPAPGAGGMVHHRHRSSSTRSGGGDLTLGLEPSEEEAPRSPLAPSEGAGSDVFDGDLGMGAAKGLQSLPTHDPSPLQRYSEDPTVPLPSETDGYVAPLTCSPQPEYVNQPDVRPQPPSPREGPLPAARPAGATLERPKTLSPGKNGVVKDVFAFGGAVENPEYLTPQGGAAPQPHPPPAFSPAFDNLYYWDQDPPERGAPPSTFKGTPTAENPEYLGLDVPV
A short description of test [3]: SK-BR-3 cell growth inhibitors, pilot screen, 24 h, human (AID 572;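 active = viability at or below 10% of carrier control in both of two separate runs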;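 also: compound exposure lasted between 18 and 24 h rather than exactly 24 h; 100% = carrier-treated control wells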). Particulars: SK-BR-3 viability, CellTiter-Glo luminescence, at 10 µM, stronger effect = lower value.
The nature of test [4]: HUVEC growth inhibition – cell-based, human, primary screen (AID 575;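 active = viability at or below 30% in both replicate assays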;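 also: 100% = median of untreated cell wells with 0.1% DMSO on each plate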). Particulars: HUVEC proliferation, CellTiter-Glo luminescence, 72 h; at 10 µM; stronger effect = lower value. In short, it runs like this:
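system = HUVEC primary cells | amount = 1250 cells/well | buffer or medium = supplemented EBM, 2% fetal bovine serum | dosing = single-point 10 µM, DMSO 0.1% final | times = 72 h compound incubation | detection = CTG luminescence | read-out = % viability relative to median vehicle-well signal on each plate | control set = vehicle and MePR control wells | format = collagen-coated 384-well format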
For orientation: ATP-based viability assays read luminescence as a measure of living cells.

Test [5] is described as follows: growth inhibitors of H69AR lung tumor, primary screen, human, duplicate replicates (AID 580;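 active = viability at or under a set limit in both replicates, limit being median viability minus 3 SD, cut at about 48% in these data, passing the limit was not always enough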;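 also: 100% = mean luminescence of untreated wells and 0% = no signal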). Particulars: H69AR lung tumor cells viability, ATP luminescence, 72 h; at 10 µM; stronger effect = lower value.
Test [6] is described as follows: reversal of MRP1-mediated doxorubicin resistance, pilot screen, H69AR cells, doxorubicin co-treatment (AID 601). Particulars: CellTiter-Glo, 72 h, at 10 µM; for differential viability (reversal): stronger effect = higher value.
The nature of test [7]: 384-well plate pilot, post-Golgi transport modulator project, inhibition of yeast transport mutant growth (AID 636; in the data active = inhibition above about 31%). Particulars: absorbance 615 nm, about 18 h, stronger effect = higher value.
Test [8] in a line: growth suppression of yeast trafficking mutant, preliminary HTS, modulators of trafficking downstream of Golgi apparatus project, 1536-format plate, OD 615 nm (AID 637; in the data active = inhibition above about 30%). Particulars: yeast transport mutant growth, absorbance 615 nm, 18 h; stronger effect = higher value.
Where [9] appears, read: H69AR cells + 2 uM doxorubicin, measured here: viability with 2 uM doxorubicin, stronger effect = lower value.
The mark [10] stands for this setting: H69AR cells, compound alone cytotoxicity.

The structures appear in SMILES notation. Activity calls are given as the source filed them.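 The calls were made as follows, unless noted: active = viability loss from added drug above about 55%, and viability with drug at most 40%, in both replicates (limit read from the data, passing the limit was not always enough); inconclusive = both conditions met in only one replicate; inactive = neither replicate meets both conditions.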

A word on the viability: it is a read-out of living cells in per cent, often relative to untreated cells. A word on the inhibition: it is the drop in the measured response relative to a control, in per cent. Take `O=C1c2ccccc2C(=O)N1OCc1ccccc1`: the viability in test [1] was 95.5%; in test [3] it was 95.5% (inactive); in test [4], 101% (inactive); in test [5] it was 92.2% (inactive); in test [6] (setting [9]) it was 92.9%; in test [6] (setting [10]), 92.2%. Moreover, in test [2], the Her2 level was 91.5% (inactive). In test [6] (H69AR cells + 2 uM doxorubicin), the differential viability (reversal) was -0.76% (inactive). Besides, the inhibition in test [7] was -6.18% (inactive); in test [8], 3.93% (inactive).

With `CC1CN(CC(O)COc2ccc(C(C)C)cc2)CC(C)O1` (stereo not given), the viability is 93% in test [1]; 93% (inactive) in test [3]; 94.9% (inactive) in test [4]; 76.2% (inactive) in test [5]; 72.4% in test [6] (setting [9]); 76.2% in test [6] (setting [10]). In test [2], the Her2 level is 94.5% (inactive). The differential viability (reversal) in test [6] (H69AR cells + 2 uM doxorubicin) was 3.78% (inactive). For the same molecule, the results for the inhibition in test [7] and in test [8] were 18.6% (inactive) and 6% (inactive), respectively.

Consider `Cc1ccc(C)c2[nH]c(=O)c(CCNC(=O)c3ccc(Br)o3)cc12`, for which the viability is 87% in test [1]; 87% (inactive) in test [3]; 72.8% (inactive) in test [4]; 89.3% (inactive) in test [5]; 83.4% in test [6] (setting [9]); 89.3% in test [6] (setting [10]). The Her2 level in test [2] is 87% (inactive). Also, the differential viability (reversal) in test [6] (H69AR cells + 2 uM doxorubicin) was 5.93% (inactive). The values for the inhibition in test [7] and in test [8] were -7.81% (inactive) and -4.6% (inactive), respectively.

Take `COc1cccc(OCCn2ccnc2)c1`: the viability in test [1] is 90.5%; in test [3], 90.5% (inactive); in test [4], 89.6% (inactive); in test [5] it was 89.4% (inactive); in test [6] (setting [9]) it was 93.1%; in test [6] (setting [10]), 89.4%. Moreover, the Her2 level in test [2] was 104% (inactive). For the same molecule, in test [6] (H69AR cells + 2 uM doxorubicin), the differential viability (reversal) is -3.7% (inactive). The inhibition is -4.93% (inactive) in test [7] and -9.21% (inactive) in test [8].

`Cc1nn(-c2ccccc2)c2c1C(=O)NC(=O)C(C)(C)C2`: the viability in test [1] was 96.5%; in test [3], 96.5% (inactive); in test [4] it was 105% (inactive); in test [5], 97.3% (inactive); in test [6] (setting [9]) it was 81.1%; in test [6] (setting [10]), 97.3%. In addition, in test [2], the Her2 level is 88.5% (inactive). Besides, in test [6] (H69AR cells + 2 uM doxorubicin), the differential viability (reversal) was 16.2% (inactive). Also, the inhibition in test [7] is -4.08% (inactive); in test [8] it was -1.27% (inactive).

As to `CCCn1c(SCC(=O)Nc2nnc(-c3ccccc3)s2)nnc1-c1ccccn1`, the viability in test [1] was 98.5%; in test [3], 98.5% (inactive); in test [4] it was 84.6% (inactive); in test [5], 102% (inactive); in test [6] (setting [9]) it was 96.8%; in test [6] (setting [10]), 102%. For the same molecule, the Her2 level in test [2] was 112% (inactive). Also, in test [6] (H69AR cells + 2 uM doxorubicin), the differential viability (reversal) is 5.49% (inactive). Further, the inhibition in test [7] was -2.7% (inactive); in test [8], 25% (inactive).

`O=C(COn1nnc2ccc(C(F)(F)F)cc21)Nc1nnc(-c2ccccc2)o1`: the viability was 87% in test [1]; 87% (inactive) in test [3]; 68.2% (inactive) in test [4]; 97.8% (inactive) in test [5]; 82.3% in test [6] (setting [9]); 97.8% in test [6] (setting [10]). In test [2], the Her2 level was 92.5% (inactive). In addition, the differential viability (reversal) in test [6] (H69AR cells + 2 uM doxorubicin) was 15.5% (inactive). The inhibition was -7.76% (inactive) in test [7] and -3.27% (inactive) in test [8].

Turning to `Cc1cc(NC(=O)C23CCC(C)(C(=O)O2)C3(C)C)no1` (stereo not given), the viability in test [1] is 108%; in test [3] it was 108% (inactive); in test [4] it was 96.7% (inactive); in test [5], 97.5% (inactive); in test [6] (setting [9]), 89.2%; in test [6] (setting [10]), 97.5%. Further, the Her2 level in test [2] is 93% (inactive). In addition, in test [6] (H69AR cells + 2 uM doxorubicin), the differential viability (reversal) is 8.27% (inactive). In addition, the results for the inhibition in test [7] and in test [8] were -0.78% (inactive) and 0.63% (inactive), respectively.

In the case of `Cc1c(NC(=O)c2ccc(COc3ccc4ccccc4c3)o2)c(=O)n(-c2ccccc2)n1C`, the viability is 88.5% in test [1]; 88.5% (inactive) in test [3]; 91.2% (inactive) in test [4]; 99% (inactive) in test [5]; 85.3% in test [6] (setting [9]); 99% in test [6] (setting [10]). For the same molecule, the Her2 level in test [2] is 91% (inactive). Moreover, in test [6] (H69AR cells + 2 uM doxorubicin), the differential viability (reversal) is 13.7% (inactive). The inhibition is -5.47% (inactive) in test [7] and -5.9% (inactive) in test [8].

As for `O=C1c2ccccc2-c2nc3ncnn3c(-c3ccccc3)c21`, the viability is 93.5% in test [1]; 93.5% (inactive) in test [3]; 103% (inactive) in test [4]; 102% (inactive) in test [5]; 93.2% in test [6] (setting [9]); 102% in test [6] (setting [10]). Also, the Her2 level in test [2] is 105% (inactive). The differential viability (reversal) in test [6] (H69AR cells + 2 uM doxorubicin) was 8.68% (inactive). The inhibition was 1.97% (inactive) in test [7] and -3.45% (inactive) in test [8].

In the case of `COc1ccccc1C(=O)NC(C)C(c1cccs1)N1CCN(C)CC1` (stereo not given), the viability is 103% in test [1]; 103% (inactive) in test [3]; 78.9% (inactive) in test [4]; 91.1% (inactive) in test [5]; 91.5% in test [6] (setting [9]); 91.1% in test [6] (setting [10]). The Her2 level in test [2] was 149% (inactive). In test [6] (H69AR cells + 2 uM doxorubicin), the differential viability (reversal) is -0.4% (inactive). For the same molecule, the inhibition in test [7] is 1.58% (inactive); in test [8], -6.67% (inactive).

With `CC1(C)CC(=O)C(C=NCc2ccc3c(c2)OCO3)=C(O)C1`, the viability was 104% in test [1]; 104% (inactive) in test [3]; 96.6% (inactive) in test [4]; 91.3% (inactive) in test [5]; 86.3% in test [6] (setting [9]); 91.3% in test [6] (setting [10]). In test [2], the Her2 level was 95.5% (inactive). In test [6] (H69AR cells + 2 uM doxorubicin), the differential viability (reversal) is 5% (inactive). In addition, the values for the inhibition in test [7] and in test [8] were 0.65% (inactive) and -4.92% (inactive), respectively.

As to `O=c1[nH]c2cc3c(cc2cc1C(c1nnnn1Cc1ccccc1)N1CCCc2ccccc21)OCO3` (stereo not given), the viability in test [1] is 98.5%; in test [3], 98.5% (inactive); in test [4], 79.3% (inactive); in test [5] it was 61.6% (inactive); in test [6] (setting [9]), 61.8%; in test [6] (setting [10]), 61.6%. Also, the Her2 level in test [2] is 95.5% (inactive). The differential viability (reversal) in test [6] (H69AR cells + 2 uM doxorubicin) is -0.235% (inactive). Moreover, the inhibition is -3.73% (inactive) in test [7] and 4.43% (inactive) in test [8].

For the molecule `COc1ccc(C2C=C(c3ccccc3)Nc3ncnn32)cc1` (stereo not given), the viability was 92.5% in test [1]; 92.5% (inactive) in test [3]; 110% (inactive) in test [4]; 101% (inactive) in test [5]; 100% in test [6] (setting [9]); 101% in test [6] (setting [10]). The Her2 level in test [2] was 94.5% (inactive). Further, in test [6] (H69AR cells + 2 uM doxorubicin), the differential viability (reversal) is 1.29% (inactive). Also, the inhibition was -3.65% (inactive) in test [7] and 3.65% (inactive) in test [8].
